DNA FID counter = counter-screen for HCV NS3 helicase inhibitors: DNA intercalator displacement | DNA fluorescent intercalator displacement, fluorescence | inhibition, % at 7.9 µM | hit rate 0.17% among 290,000 | AID 1845; in the data active = inhibition above about 37%;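 also: 0% = vehicle and 100% = reference compound; higher means more ethidium bromide displaced from hairpin DNA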
Apaf-1 inh = human Apaf-1 inhibition; O14727; reconstituted apoptosome caspase-3 activity, DEVD-Rh110 fluorescence; inhibition, % at 20 µM; hit rate 0.71% among 330,000; AID 489030; active = inhibition of at least 40% at 20 µM;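 also: plate controls were DMSO wells for no effect and DEVD-CHO caspase inhibitor wells for full effect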
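System: Apoptosome proteins | Medium: Hepes pH 7.5 with detergent and BSA | Also added: Cytochrome c trigger plus (Z-DEVD)2-Rh110 caspase-3 substrate | Incubation: 30 min compound preincubation, 50 min activation, room temperature | Detection: Rhodamine 110 fluorescence at Ex 480/Em 540 nm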
TMEM16A act = activators or potentiators of mouse TMEM16A chloride channel; B-score at 10 µM; Q8BHY3; hit rate 0.3% among 340,000; HEK293 TMEM16A/YFP-H148Q/I152L, iodide quench fluorescence; stronger effect = lower value;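 active = fluorescence-ratio B-score plate-corrected deviation score at least 3 library SD below zero, with starting fluorescence score within 5 deviations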;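 also: channel opened by trigger with iodide after compound preincubation; score built on the fluorescence ratio of max minus min over baseline; more negative score means more quench and so TMEM16A activation or potentiation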
TMEM16A inh = inhibitors of mouse TMEM16A calcium-activated chloride channel; Q8BHY3; HEK293 TMEM16A/YFP iodide influx fluorescence, ionomycin; normalized B-score (activity score, 25-100; higher = stronger inhibition) at 10 µM; hit rate 1.2% among 310,000; AID 588511;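 active = ratio plate-corrected score three or more library SD toward inhibition, starting fluorescence score within five deviations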;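 also: score derived from kinetic fluorescence span divided by baseline fluorescence per well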
UBC13 inh = human UBC13 polyubiquitination inhibition | P61088 | UBC13 polyubiquitin chain formation, TR-FRET | inhibition, % at 20 µM | hit rate 0.47% among 330,000 | AID 485273; in the data active = inhibition above about 45%, passing the limit was not always enough
Numbers without * were called inactive; i = inactive; ? = inconclusive; / = no result shown; ! = not confirmed by another sample. This is a sample that favours compounds with a hit; in the whole collection about 2.4% have one here.

SMILES	DNA FID counter	Apaf-1 inh	TMEM16A act	TMEM16A inh	UBC13 inh
Cc1ccc(CNC(=O)C2CCCN(Cc3cnn(-c4ccccc4)c3-n3cccc3)C2)cc1 (configuration not stated)	1	6	i	i	13
CN(C)CCN(C(=O)c1ccc2c(c1)OCCO2)c1nc2ccc(Cl)cc2s1	9	1	i	i	16
COc1ccccc1N1CCN(CCNC(=O)Nc2cccc(C)c2C)CC1	19	2	i	25*	14
NC1=NC[C@@H](Cc2ccc(O)cc2)N1CCc1cccc2ccccc12	/	8	i	i	43
C/C(=N\NC(=O)Cc1ccc(Cl)cc1)c1ccccc1O	-8	9	i	i	8
O=C(O)C1CCN(C(=O)c2ccccc2N2C(=O)[C@@H]3Cc4c([nH]c5ccccc45)C(c4cccc(Cl)c4)N3C2=O)CC1 (some centres not stated)	-36	-1	i	i	-12
Cc1onc(-c2ccccc2Cl)c1C(=O)Oc1cc(N)n(S(=O)(=O)c2ccc(F)cc2)n1	-4	9	i	25*	-3
COc1cc(C(=O)NCC(=O)N/N=C/c2ccc(-c3cccc([N+](=O)[O-])c3)o2)cc(OC)c1OC	-32	19	i	i	-6
COc1cccc(C(=O)N2CCN(C3CCN(Cc4ccccc4)CC3)CC2)c1OC	0	-11	i	i	-12
COc1ccc(-c2coc3c(CN4CCCCC4)c(O)c(CN4CCCCC4)c(O)c3c2=O)cc1	4	42*	/	i	35
CN(C)/C=C(\C#N)S(=O)(=O)c1ccc(Cl)cc1	-2	8	i	i	1
O=C(NC1CCCC1)C1CCN(C(=O)c2ccc(Cl)cc2)CC1	-20	1	i	i	2
COCC(C)N1CCC(n2nccc2NC(=O)CCCc2ccccc2)CC1 (configuration not stated)	2	-2	i	i	-1
CCN(CC)CCNC1=CC(=O)OC12CCCCC2	-2	0	i	i	-3
Cc1ccc(-c2nc(CS(=O)(=O)CC(=O)N3CCCCCC3)c(C)o2)cc1	-20	10	i	i	2
CN1CCN(CCCNC(=O)c2cc3c(-c4ccc(Cl)cc4)nn(C)c3s2)CC1	29	43*	i	i	46*
O=C(NCCN1CCCC1)c1ccc(Cn2c(=S)[nH]c3ccc(Br)cc3c2=O)cc1	2	8	i	i	?
CC(C)CC(=O)/C(=C/c1ccc(N(C)C)cc1)n1cncn1	-16	4	i	i	-10
CCCCN(CC)CCCNC(=S)Nc1ccc2nc(N3CCN(CC)CC3)cc(C)c2c1	52*	16	i	i	-1
Cc1c(C=O)c(Cl)n(C)c(=O)c1C#N	1	97*	i	i	-22
CC(C)(C)C1COc2ccccc2N1C(=O)c1ccccc1Cl (configuration not stated)	-35	17	-15*	i	4
COc1ccc(N(CC(O)Cn2c3ccccc3c3ccccc32)S(=O)(=O)c2ccccc2)cc1 (configuration not stated)	-4	9	-4.8*	i	3
COc1ccc(CCNC(=O)Cn2nc(C)c3c(C)n(-c4ccccc4)nc3c2=O)c(OC)c1	-41	-4	-7.9*	i	2
COc1ccc(-c2csc(NC(=O)c3ccccc3OC)c2C(=O)O)cc1OC	-32	8	i	i	0
CC(C)(C)OC(=O)N1CCC[C@H]1C(=O)NCc1ccc(Cl)cc1Cl	-14	-6	i	i	0
SMILES	DNA FID counter	Apaf-1 inh	TMEM16A act	TMEM16A inh	UBC13 inh
COc1ccc(-c2oc(NC(=O)CSc3ncn[nH]3)c(C#N)c2-c2ccc(OC)cc2)cc1	-5	10	i	25*	-10
CN(C)c1ccc(/C=C(\Cl)c2nc3ccccc3s2)cc1	4	/	i	i	/
COc1ccc(NC(=O)CN(C)Cc2cccs2)cc1Cl	-12	9	i	i	-1
C/C(=N\Nc1nc(C)c(C)s1)c1ccc([N+](=O)[O-])cc1	3	5	-21*	i	-8
OCc1cc(C(O)CNCCCCCCOCCCCc2ccccc2)ccc1O (configuration not stated)	31	42*!	i	i	22
CCCCC1(C)OC(=O)C(=Cc2c[nH]c3ccccc23)C(=O)O1 (configuration not stated)	-11	12	i	i	-3
Cc1ccc(CN2CCN(CC(=O)N/N=C/c3ccc(C)o3)CC2)cc1	-2	-4	i	i	3
CC(=O)Nc1cccc(-c2csc(Nc3cc(C)ccn3)n2)c1	-7	-3	i	25*	12
CCN1CCc2c(sc(NC(=O)c3cc4ccccc4cc3OC)c2C(N)=O)C1	34	65*	i	i	25
OC1COCOC1C(O)C1OCOCC1O (configuration not stated)	/	/	i	/	/
CC(C)c1ccc(CN2C(=O)NC3(CCCCCC3)C2=O)cc1	-24	18	i	i	4
CC(C)N1C(=O)S/C(=C/c2ccc(Sc3nc4ccccc4[nH]3)o2)C1=O	-4	8	i	100*	-15
CCc1nc2ccc(C(=O)NCCCN3CCN(c4ccccc4F)CC3)cc2nc1CC	2	10	i	i	5
CCOC(OCC)c1cn(Cc2ccc3c(c2)C(=O)c2ccccc2C3=O)nn1	-25	17	/	i	26
CN(C)CCCN(C(=O)c1ccc2c(c1)OCCO2)c1nc2ccc(Cl)cc2s1	40*	28	i	i	10
CCC(=O)c1ccc(N2CCN(C(=O)c3ccc(F)cc3)CC2)c(F)c1	-27	0	i	25*	-2
C=CCn1c(N)c(C(=O)OC(C)(C)C)c2nc3ccccc3nc21	-14	67*	i	/	1
CCN1C(=O)/C(=C2/Sc3ccccc3N2CC)S/C1=N\c1ncn[nH]1	-10	-5	i	i	2
Cc1nc2sccn2c1P(c1c(C)nc2sccn12)c1c(C)nc2sccn12	-5	-2	i	i	0
COc1cccc(N2CCN(c3ncnc4c3[nH]c3ccc(F)cc34)CC2C)c1 (configuration not stated)	-8	12	i	100*	8
O=C(Nc1ccc2oc(-c3ccncc3)nc2c1)c1ccc2c(c1)OCCO2	-6	18	i	i	15
O=C(c1cccc(C(=O)N2CCN(c3ncccn3)CC2)c1)N1CCN(c2ncccn2)CC1	-28	-7	i	i	-4
O=C(NNC(=O)c1cc(-c2cccnc2)nc2ccccc12)Nc1ccc(Cl)cc1	-4	10	i	i	3
Cc1cc(C)cc(NC(=S)Nc2ccc(Cl)c(Cl)c2)c1	-1	4	-9.6*	100*	7

Bioassay records as filed in PubChem.
